# Laboratory results: ChEMBL document CHEMBL1154858, “Synthesis, in vitro antibacterial and antifungal evaluations of new alpha-hydroxyphosphonate and new alpha-acetoxyphosphonate derivatives of tetrazolo [1, 5-a] quinoline” (2010)
# Columns and labels:
# Assay type in all cases: functional
# [1] = test system: Bacillus subtilis; assay: Antibacterial activity against Bacillus subtilis NCIM 2250 after 24 hrs by cup plate method; conditions: NCIM 2250, 24 h
# Summary of the method: (§1)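 Cup-plate MIC on Mueller Hinton agar plates containing the compound at 0 (control), 1, 2, 3, 5, 10, 15, 20, 30 and 40 (unit unclear), with compounds dissolved in DMF. Plates were read after 24 h and incubated further up to 72 h where needed. MIC is the lowest concentration giving no visible macroscopic growth.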
# [2] = test system: Escherichia coli; assay: Antibacterial activity against Escherichia coli ATCC 25922 after 48 hrs by agar cup plate method
# Summary of the method: (§2)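 Agar cup plate zone-of-inhibition assay on Mueller Hinton agar, with compounds dissolved in DMF and streptomycin in DMF as the reference. Plates were incubated at 37 ± 0.5 °C for 48 h. Inhibition was scored as the diameter of the growth-free zone around the cup.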
# [3] = test system: Candida albicans; assay: Antifungal activity against Candida albicans MTCC 277 after 48 hrs by agar cup plate method
# Summary of the method: (§3)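 Fungal zone-of-inhibition test in Czapek Dox medium by the agar cup method, with compounds dissolved in DMF and griseofulvin in DMF as the reference. Plates were incubated at 28 ± 0.5 °C for 48 h. Activity was taken as the diameter of the zone of inhibited growth around the cup.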
# [4] = test system: Escherichia coli; assay: Antibacterial activity against Escherichia coli ATCC 25922 after 24 hrs by cup plate method; conditions: ATCC 25922, 24 h; summary of the method: as §1
# [5] = test system: Aspergillus niger; assay: Antifungal activity against Aspergillus niger NCIM 545 after 24 hrs by cup plate method; conditions: NCIM 545, 24 h; summary of the method: as §1
# [6] = test system: Aspergillus niger; assay: Antifungal activity against Aspergillus niger NCIM 545 after 48 hrs by agar cup plate method; summary of the method: as §3
# [7] = test system: Candida albicans; assay: Antifungal activity against Candida albicans MTCC 277 after 24 hrs by cup plate method; conditions: MTCC 277, 24 h; summary of the method: as §1
# [8] = test system: Bacillus subtilis; assay: Antibacterial activity against Bacillus subtilis NCIM 2250 after 48 hrs by agar cup plate method; summary of the method: as §2
SMILES,MIC [1] [µg/mL],diameter of the inhibition zone (DIZ) [2] [mm],diameter of the inhibition zone (DIZ) [3] [mm],MIC [4] [µg/mL],MIC [5] [µg/mL],diameter of the inhibition zone (DIZ) [6] [mm],MIC [7] [µg/mL],diameter of the inhibition zone (DIZ) [8] [mm]
CCOP(=O)(OCC)C(O)c1cc2cccc(C)c2n2nnnc12 (configuration not stated),10,13.7,13,25,15,13.1,10,12.3
CCOP(=O)(OCC)C(O)c1cc2cc(C)ccc2n2nnnc12 (configuration not stated),10,15,13.2,10,10,14.2,10,15.2
CCOP(=O)(OCC)C(O)c1cc2ccc(OC)cc2n2nnnc12 (configuration not stated),10,13.6,13.4,15,10,14.4,10,12
CCOP(=O)(OCC)C(OC(C)=O)c1cc2cc(OC)ccc2n2nnnc12 (configuration not stated),10,12.4,13.4,10,10,14.2,10,13.2
CCOP(=O)(OCC)C(OC(C)=O)c1cc2ccccc2n2nnnc12 (configuration not stated),15,12.5,14.2,10,20,13.4,10,11.2
CN[C@@H]1[C@H](O[C@H]2[C@H](O[C@H]3[C@H](O)[C@@H](O)[C@H](N=C(N)N)[C@@H](O)[C@@H]3N=C(N)N)O[C@@H](C)[C@]2(O)C=O)O[C@@H](CO)[C@H](O)[C@H]1O [STREPTOMYCIN],5,16.2,–,5,–,–,–,16.4
CCOP(=O)(OCC)C(O)c1cc2ccccc2n2nnnc12 (configuration not stated),10,13.4,13.6,20,15,12.1,10,12
CCOP(=O)(OCC)C(O)c1cc2cccc(OC)c2n2nnnc12 (configuration not stated),10,13.3,13.8,15,15,11.5,15,12.5
CCOP(=O)(OCC)C(O)c1cc2cccc(CC)c2n2nnnc12 (configuration not stated),10,16.2,13.4,20,10,14.2,10,14.5
CCOP(=O)(OCC)C(OC(C)=O)c1cc2cccc(C)c2n2nnnc12 (configuration not stated),20,13.4,12.2,10,15,12.2,10,13.1
CCOP(=O)(OCC)C(O)c1cc2cc(OC)ccc2n2nnnc12 (configuration not stated),10,13.3,14.1,15,15,12.2,10,12.4
CCOP(=O)(OCC)C(OC(C)=O)c1cc2cc(C)ccc2n2nnnc12 (configuration not stated),10,11.4,13.1,15,10,14.1,10,12
CCOP(=O)(OCC)C(OC(C)=O)c1cc2ccc(C)cc2n2nnnc12 (configuration not stated),10,13.2,13.4,15,10,15.2,10,14.1
CCOP(=O)(OCC)C(O)c1cc2ccc(C)cc2n2nnnc12 (configuration not stated),10,12,13.8,15,15,13.2,10,13.6
CCOc1ccc2c(c1)cc(C(O)P(=O)(OCC)OCC)c1nnnn12 (configuration not stated),10,13.5,13.8,15,15,12.8,10,15.4
CCOc1ccc2c(c1)cc(C(OC(C)=O)P(=O)(OCC)OCC)c1nnnn12 (configuration not stated),10,13.8,14.1,10,10,14.5,10,12.1
CCOP(=O)(OCC)C(OC(C)=O)c1cc2ccc(OC)cc2n2nnnc12 (configuration not stated),10,11.1,13.8,15,25,12.5,10,12.5
CCOP(=O)(OCC)C(OC(C)=O)c1cc2cccc(OC)c2n2nnnc12 (configuration not stated),15,13.9,12.1,25,15,13.4,15,11.4
CCOP(=O)(OCC)C(OC(C)=O)c1cc2cccc(CC)c2n2nnnc12 (configuration not stated),10,14.2,12.1,10,15,13.5,10,15.1
COC1=CC(=O)C[C@@H](C)[C@]12Oc1c(Cl)c(OC)cc(OC)c1C2=O [GRISEOFULVIN],–,–,16.4,–,5,16.5,5,–
